Measurements as given in ChEMBL document CHEMBL1151987, “Glionitrin A, an antibiotic-antitumor metabolite derived from competitive interaction between abandoned mine microbes” (J Nat Prod, 2009).
In brackets after ≈: the same amount, converted by molar mass.

What was measured:
Trichophyton rubrum = test: Antifungal activity against Trichophyton rubrum IFO 9185; assay type: functional
Micrococcus luteus = test: Antibacterial activity against Micrococcus luteus IFC 12708; assay type: functional
Proteus vulgaris = test: Antibacterial activity against Proteus vulgaris ATCC 3851; assay type: functional
[1] = tested on: Salmonella enterica subsp. enterica; test: Antibacterial activity against Salmonella Typhimurium ATCC 14028; assay type: functional, Salmonella enterica subsp. enterica serovar Typhimurium
Staphylococcus aureus [2] = test: Antibacterial activity against methicillin-resistant Staphylococcus aureus ATCC 700788; assay type: functional
Bacillus subtilis = test: Antibacterial activity against Bacillus subtilis ATCC 6633; assay type: functional
Staphylococcus aureus [3] = test: Antibacterial activity against methicillin-resistant Staphylococcus aureus ATCC 43300; assay type: functional
Staphylococcus aureus [4] = test: Antibacterial activity against methicillin-resistant Staphylococcus aureus ATCC 700787; assay type: functional
DU-145 = test: Cytotoxicity against human DU145 cells; assay type: functional, cell-based
In short: (§1)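 Cell proliferation inhibition measured by MTT assay; the value is reported as IC50 in µM.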

HepG2 = test: Cytotoxicity against human HepG2 cells; assay type: functional, cell-based; in short: as §1
HCT-116 = test: Cytotoxicity against human HCT116 cells; assay type: functional, cell-based; in short: as §1
MCF7 = test: Cytotoxicity against human MCF7 cells; assay type: functional, cell-based; in short: as §1
A549 = test: Cytotoxicity against human A549 cells; assay type: functional, cell-based; in short: as §1
Aspergillus fumigatus = test: Antifungal activity against Aspergillus fumigatus HIC 6094; assay type: functional
AGS = test: Cytotoxicity against human AGS cells; assay type: functional, cell-based; in short: as §1

C[C@@H]1[C@H](O)[C@@H](C)/C=C/C=C/C=C/C=C/C=C/C=C/C=C/[C@H](O[C@@H]2O[C@H](C)[C@@H](O)[C@H](N)[C@@H]2O)C[C@@H]2O[C@](O)(C[C@@H](O)C[C@@H](O)[C@H](O)CC[C@@H](O)C[C@@H](O)CC(=O)O[C@H]1C)C[C@H](O)[C@H]2C(=O)O [AMPHOTERICIN B]
MIC (Trichophyton rubrum): 1.56 µg/mL (≈ 1.69 µM)

CC1(C)S[C@@H]2[C@H](NC(=O)[C@H](N)c3ccccc3)C(=O)N2[C@H]1C(=O)O [AMPICILLIN]
MIC (Micrococcus luteus): 0.78 µg/mL (≈ 2.23 µM)
MIC (Proteus vulgaris): 1.56 µg/mL (≈ 4.46 µM)
MIC [1]: 12.5 µg/mL (≈ 35.8 µM)
MIC (Staphylococcus aureus [2]): 25 µg/mL (≈ 71.5 µM)
MIC (Bacillus subtilis): 3.13 µg/mL (≈ 8.96 µM)
MIC (Staphylococcus aureus [3]): 12.5 µg/mL (≈ 35.8 µM)
MIC (Staphylococcus aureus [4]): 12.5 µg/mL (≈ 35.8 µM)

CN1C(=O)[C@@]23Cc4ccc([N+](=O)[O-])cc4N2C(=O)[C@@]1(CO)SS3 [GLIONITRIN A]
IC50 (DU-145): 0.24 µM
MIC (Micrococcus luteus): 0.78 µg/mL (≈ 2.21 µM)
MIC (Proteus vulgaris): 3.13 µg/mL (≈ 8.86 µM)
MIC [1]: 3.13 µg/mL (≈ 8.86 µM)
IC50 (HepG2): 2.3 µM
MIC (Staphylococcus aureus [2]): 0.78 µg/mL (≈ 2.21 µM)
MIC (Bacillus subtilis): 6.25 µg/mL (≈ 17.7 µM)
MIC (Staphylococcus aureus [3]): 0.78 µg/mL (≈ 2.21 µM)
IC50 (HCT-116): 0.82 µM
IC50 (MCF7): 2 µM
MIC (Trichophyton rubrum): 12.5 µg/mL (≈ 35.4 µM)
MIC (Staphylococcus aureus [4]): 0.78 µg/mL (≈ 2.21 µM)
IC50 (A549): 0.55 µM
MIC (Aspergillus fumigatus): 12.5 µg/mL (≈ 35.4 µM)
IC50 (AGS): 0.45 µM
